Source: ChEMBL document CHEMBL3286133, “Synthesis, biological evaluation and molecular docking studies of trans-indole-3-acrylamide derivatives, a new class of tubulin polymerization inhibitors” (Bioorg Med Chem, 2014)
pIC50: −log10 of the molar value. The source made the active and inactive calls. The rule behind the calls is not given here.

Assays:
HL-60 [1] = experiment: Antiproliferative activity against human HL60 cells after 48 hrs by MTT assay; assay type: functional, cell-based; conditions: HL-60, 48 h
Summary of the method: (§1)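 MTT viability assay. HL-60 and Raji were grown in RPMI-1640 and MCF7/MDA-MB-231 in DMEM, all with 10% FBS, at 37 °C under 5% CO₂. Cells were seeded at 10,000/well, held overnight in 1% FBS medium, then exposed 48 h to 0.1–125 µM. Solvent control was 0.1% DMSO. MTT was 0.5 mg/mL for 4 h, formazan was dissolved in DMSO, and absorbance read at 570 nm. Quadruplicates; IC50 taken from concentration–response curves.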

MCF7 = experiment: Antiproliferative activity against human MCF7 cells after 48 hrs by MTT assay; assay type: functional, cell-based; conditions: MCF7, 48 h; summary of the method: as §1
MDA-MB-231 = experiment: Antiproliferative activity against human MDA-MB-231 cells after 48 hrs by MTT assay; assay type: functional, cell-based; conditions: MDA-MB-231, 48 h; summary of the method: as §1
Raji = experiment: Antiproliferative activity against human Raji cells after 48 hrs by MTT assay; assay type: functional, cell-based; summary of the method: as §1
HeLa [2] = experiment: Antiproliferative activity against human HeLa cells after 48 hrs by MTT assay; assay type: functional, cell-based
Tubulin = Tubulin (Bos taurus, UniProt Q6B856+Q862L2+Q862F3); experiment: Inhibition of bovine brain tubulin polymerization after 20 mins by spectrophotometry
Tubulin (Bos taurus) [3] = target: T1, Tubulin (Bos taurus) (UniProt Q6B856+Q862L2+Q862F3); experiment: Displacement of [3H]colchicine from bovine brain tubulin at 50 uM after 10 mins by liquid scintillation counting
Summary of the method: (§2)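 [³H]colchicine binding in 0.1 mL. Bovine brain tubulin 1.0 µM, [³H]colchicine 5.0 µM, 1.0 M glutamate, 5% DMSO, inhibitor at 5 or 50 µM; 10 min at 37 °C. Reactions were stopped with ice-cold water and filtered through two stacked DEAE-cellulose filters, which were washed with cold water. Bound label was counted by liquid scintillation.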

HeLa [4] = experiment: Induction of apoptosis in human HeLa cells assessed as increase in number of late apoptotic cells for 24 and 48 hrs by annexin-V/propidium-iodide staining based flow cytometry; assay type: functional, cell-based
Summary of the method: (§3)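 Annexin-V-FITC/PI double staining with flow cytometry on HL-60 and HeLa cells after 24 or 48 h of treatment. Excitation 488 nm; emission 525 nm (FITC) and 585 nm (PI). Early apoptotic cells scored as annexin-V+/PI−, late apoptotic as annexin-V+/PI+. Means of three independent experiments.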

HL-60 [5] = experiment: Cell cycle arrest in human HL60 cells assessed as increase in accumulation at G2/M phase for 24 hrs by flow cytometry; assay type: functional, cell-based
Summary of the method: (§4)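 DNA-content flow cytometry. 5×10⁵ HeLa or HL-60 cells were treated 24 h at a range of concentrations. Cells were fixed in ice-cold 70% ethanol, lysed in buffer with RNase A and 0.1% Triton X-100, and stained with PI. Phase distribution was taken from DNA histograms. Means of three independent experiments.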

HeLa [6] = experiment: Cell cycle arrest in human HeLa cells assessed as increase in accumulation at G2/M phase for 24 hrs by flow cytometry; assay type: functional, cell-based; summary of the method: as §4
HL-60 [7] = experiment: Cell cycle arrest in human HL60 cells assessed as decrease in accumulation at S phase at 0 to 30 uM for 24 hrs by flow cytometry; assay type: functional, cell-based; summary of the method: as §4
HeLa [8] = experiment: Cell cycle arrest in human HeLa cells assessed as increase in accumulation at G2/M phase at 10 uM for 24 hrs by flow cytometry; assay type: functional; conditions: in the assay text read “at 15 to 30 uM” for “at 10 uM”; summary of the method: as §4
HL-60 [9] = experiment: Induction of apoptosis in human HL60 cells assessed as increase in number of early apoptotic cells for 24 and 48 hrs by annexin-V/propidium-iodide staining based flow cytometry; assay type: functional, cell-based; summary of the method: as §3
HeLa [10] = experiment: Cell cycle arrest in human HeLa cells assessed as decrease in accumulation at G1 phase at 0 to 30 uM for 24 hrs by flow cytometry; assay type: functional, cell-based; summary of the method: as §4
HL-60 [11] = experiment: Induction of apoptosis in human HL60 cells assessed as increase in number of late apoptotic cells at 1 and 10 uM by annexin-V/propidium-iodide staining based flow cytometry; assay type: functional, cell-based; conditions: TDE = time-dependent effect; summary of the method: as §3
HL-60 [12] = experiment: Induction of apoptosis in human HL60 cells assessed as increase in cleaved caspase-3 level at 1 to 10 uM after 24 to 48 hrs by western blot analysis; assay type: functional, cell-based
Summary of the method: (§5)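 Western blot on HL-60 cells exposed for the indicated times. Lysates were cleared at 15000 × g, 4 °C; 20 µg protein was run on 7.5–15% SDS-PAGE and transferred to PVDF. Blocking in 5% BSA for 2 h, then caspase-3 and PARP antibodies overnight at 4 °C and peroxidase secondary for 60 min. ECL detection; β-actin reprobe as loading control.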

HL-60 [13] = experiment: Cell cycle arrest in human HL60 cells assessed as decrease in accumulation at G1 phase at 0 to 30 uM for 24 hrs by flow cytometry; assay type: functional, cell-based; summary of the method: as §4
HeLa [14] = experiment: Induction of apoptosis in human HeLa cells assessed as increase in number of late apoptotic cells at 1 and 10 uM hrs by annexin-V/propidium-iodide staining based flow cytometry; assay type: functional, cell-based; conditions: TDE = time-dependent effect; summary of the method: as §3
HL-60 [15] = experiment: Induction of apoptosis in human HL60 cells assessed as increase in number of early apoptotic cells at 1 and 10 uM by annexin-V/propidium-iodide staining based flow cytometry; assay type: functional, cell-based; conditions: TDE = time-dependent effect; summary of the method: as §3
Tubulin (Bos taurus) [16] = target: T1, Tubulin (Bos taurus); experiment: Displacement of [3H]colchicine from bovine brain tubulin at 5 uM after 10 mins by liquid scintillation counting; summary of the method: as §2
HeLa [17] = experiment: Induction of apoptosis in human HeLa cells assessed as increase in number of early apoptotic cells at 1 and 10 uM hrs by annexin-V/propidium-iodide staining based flow cytometry; assay type: functional, cell-based; conditions: TDE = time-dependent effect; summary of the method: as §3
HL-60 [18] = experiment: Induction of apoptosis in human HL60 cells assessed as increase in number of late apoptotic cells for 24 and 48 hrs by annexin-V/propidium-iodide staining based flow cytometry; assay type: functional, cell-based; summary of the method: as §3
HL-60 [19] = experiment: Induction of apoptosis in human HL60 cells assessed as increase in cleaved PARP level at 1 to 10 uM after 24 to 48 hrs by western blot analysis; assay type: functional, cell-based; summary of the method: as §5
HeLa [20] = experiment: Induction of apoptosis in human HeLa cells assessed as increase in number of early apoptotic cells for 24 and 48 hrs by annexin-V/propidium-iodide staining based flow cytometry; assay type: functional, cell-based; summary of the method: as §3
HL-60 [21] = experiment: Cell cycle arrest in human HL60 cells assessed as increase in accumulation at G2/M phase at 10 uM for 24 hrs by flow cytometry; assay type: functional; conditions: in the assay text read “at 15 to 30 uM” for “at 10 uM”; summary of the method: as §4
HeLa [22] = experiment: Cell cycle arrest in human HeLa cells assessed as decrease in accumulation at S phase at 0 to 30 uM for 24 hrs by flow cytometry; assay type: functional, cell-based; summary of the method: as §4

SMILES | pIC50 (HL-60 [1]) | pIC50 (MCF7) | pIC50 (MDA-MB-231) | pIC50 (Raji) | pIC50 (HeLa [2]) | IC50 (Tubulin) [µM] | inhibition (Tubulin (Bos taurus) [3]) [%] | other results
COc1ccc(NC(=O)/C=C/c2c[nH]c3ccccc23)cc1OC | 5.21 | < 4.00 | < 4.00 | 4.99 | 4.50 | > 40 | 11 | 
COc1ccc(NC(=O)/C=C/c2c[nH]c3ccccc23)c(OC)c1 | 4.75 | < 4.00 | < 4.00 | 4.65 | < 4.00 | > 40 | 13 | 
COc1cc(NC(=O)/C=C/c2c[nH]c3ccccc23)cc(OC)c1 | 5.15 | < 4.00 | < 4.00 | 5.03 | < 4.00 | > 40 | 26 | 
COc1ccc(OC)c(NC(=O)/C=C/c2c[nH]c3ccccc23)c1 | 5.00 | < 4.00 | < 4.00 | 4.64 | < 4.00 | > 40 | 15 | 
COc1ccc(CNC(=O)/C=C/c2c[nH]c3ccccc23)c(OC)c1 | < 4.00 | < 4.00 | < 4.00 | < 4.00 | < 4.00 | > 40 |  | 
COc1ccc(CNC(=O)/C=C/c2c[nH]c3ccccc23)cc1OC | < 4.00 | < 4.00 | < 4.00 | < 4.00 | < 4.00 | > 40 | 13 | 
COc1ccc(OC)c(CNC(=O)/C=C/c2c[nH]c3ccccc23)c1 | < 4.00 | < 4.00 | < 4.00 | < 4.00 | < 4.00 | > 40 | 23 | 
COc1cccc(CNC(=O)/C=C/c2c[nH]c3ccccc23)c1OC | < 4.00 | < 4.00 | < 4.00 | < 4.00 | 4.44 | > 40 | 12 | 
COc1cc(NC(=O)/C=C/c2c[nH]c3ccccc23)cc(OC)c1OC | 5.29 | 4.44 | < 4.00 | 5.02 | 4.63 | 17 | 50 | Activity (HeLa [4]): Dose-dependent effect; Activity (HL-60 [5]): Dose-dependent effect; Activity (HeLa [6]): Dose-dependent effect; Activity (HL-60 [7]): Active; Activity (HeLa [8]): > 80%; Activity (HL-60 [9]): Dose-dependent effect; Activity (HeLa [10]): Active; Activity (HL-60 [11]): tde; Activity (HL-60 [12]): Active; Activity (HL-60 [13]): Active; Activity (HeLa [14]): tde; Activity (HL-60 [15]): tde; inhibition (Tubulin (Bos taurus) [16]): 11%; Activity (HeLa [17]): tde; Activity (HL-60 [18]): Dose-dependent effect; Activity (HL-60 [19]): Active; Activity (HeLa [20]): Dose-dependent effect; Activity (HL-60 [21]): 60%; Activity (HeLa [22]): Active
COc1cc(CNC(=O)/C=C/c2c[nH]c3ccccc23)ccc1O | < 4.00 | < 4.00 | < 4.00 | 4.48 | < 4.00 | > 40 | 14 | 
COc1cc(OC)c(NC(=O)/C=C/c2c[nH]c3ccccc23)c(OC)c1 | < 4.00 | < 4.00 | < 4.00 | < 4.00 | < 4.00 | > 40 | 11 | 
